# NR1D1 modulator: Rev-erb alpha (human) modulation; P20393; Rev-erbα–FITC-DNA binding, fluorescence polarization, 90 min; activity, % at 10 µM; hit rate 0.79% among 370,000; AID 1259318;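 active means activity above about 14%, limit read from the data; passing the limit was not always enough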
# rCAG RNA binder: molecules binding r(CAG) RNA repeats. r(CAG) RNA repeat, TO-PRO-1 dye displacement fluorescence. inhibition, % at 3 µM. hit rate 1.3% among 370,000. AID 651821;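 active means inhibition above the plate cutoff, the mean of all test compounds on that plate plus 3 SD, cut at about 35% in these data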;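 further: higher means more dye released from RNA so lower well fluorescence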
# NR2E3 ag-1: agonists of human NR2E3 nuclear receptor; inhibition of corepressor binding, % at 3.98 µM; hit rate 0.35% among 360,000; AID 602229; CHO-S Gal4-NCOR/VP16-NR2E3 two-hybrid, luciferase; Q9Y5X4;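 active means inhibition above the mean of all tested compounds plus 3 SD, cut at about 70% in these data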;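 further: higher means lower luciferase signal from less NR2E3 corepressor binding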
# Target sequence (Q9Y5X4 whole entry, looked up, the tested form may be a part): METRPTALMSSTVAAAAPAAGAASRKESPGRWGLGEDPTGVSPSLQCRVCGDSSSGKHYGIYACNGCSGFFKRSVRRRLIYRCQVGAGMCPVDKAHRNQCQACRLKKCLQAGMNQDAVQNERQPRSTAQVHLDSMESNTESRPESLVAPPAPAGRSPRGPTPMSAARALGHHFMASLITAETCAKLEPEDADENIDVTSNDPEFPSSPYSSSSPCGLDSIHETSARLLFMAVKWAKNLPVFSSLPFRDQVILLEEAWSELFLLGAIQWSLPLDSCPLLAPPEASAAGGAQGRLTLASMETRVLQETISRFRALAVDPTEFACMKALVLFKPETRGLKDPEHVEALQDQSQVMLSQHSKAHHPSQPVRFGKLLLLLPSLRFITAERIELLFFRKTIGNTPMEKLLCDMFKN
# NR2E3 ag-2: agonists of human nuclear receptor NR2E3 | Q9Y5X4 | GST-NR2E3/biotin-RetCOR TR-FRET, 1536-well | inhibition of corepressor binding, % at 4.78 µM | hit rate 0.12% among 320,000;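 active means percent inhibition above the cutoff of mean plus 3 SD of all tested compounds, set per screening campaign, cut at about 20% in these data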
#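 System: GST-tagged NR2E3 plus biotinylated RetCOR corepressor; Amount: 1.35 nM GST-tagged NR2E3 final; Dosing: single nominal compound dose of 4.8 µM; Schedule: 5 h incubation at 4 °C; Technique: TR-FRET with europium anti-GST and streptavidin-D2, 340 nm excitation; Controls: biotin wells as high control, 0.6% DMSO wells as low control.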
# PG9 Ab binder: binds the HIV-1 gp120 antibody PG9 | TR-FRET gp120-PG9 antibody binding | inhibition, % at 6.7 µM | hit rate 0.43% among 360,000; in the data active means inhibition above about 8.5%
# PG9 bind confirm: PG9 antibody binding, confirmed | shares compounds with PG9 Ab binder | TR-FRET PG9 antibody binding, biochemical | inhibition, % at 6.7 µM | hit rate 90% among 1,500 | AID 651571; in the data active means inhibition above about 9%
# PGV04 counter: counter-screen for PG9 binders: binding control antibody PGV04 | shares compounds with PG9 Ab binder | hit rate 95% among 1,500 | TR-FRET PGV04 antibody-gp120 binding, biochemical | inhibition, % at 6.7 µM | AID 651604; in the data active means inhibition above about 9.5%
# rCAG binder conf: r(CAG) RNA repeat binding, confirmation; AID 652065; hit rate 70% among 4,300; shares compounds with rCAG RNA binder; TO-PRO-1 dye displacement fluorescence; inhibition, % at 3 µM;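 active means inhibition above a per-plate cutoff, the mean inhibition of sample wells plus 3 SD, cut at about 35% in these data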;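 further: loss of TO-PRO-1 fluorescence as compound displaces dye from 1x1 AA loop RNA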
# dCAG dye counter: disrupts DNA CAG TO-PRO-1 complex, flagging rCAG hits; shares compounds with rCAG RNA binder; d(CAG) DNA oligo TO-PRO-1 dye displacement, fluorescence; inhibition, % at 3 µM; hit rate 94% among 4,300; AID 652068;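 active means inhibition above its plate's cutoff, the mean test-well inhibition plus 3 SD, cut at about 4.8% in these data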;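 further: hits displace the dye from DNA and so lower well fluorescence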
# Rev-erbA confirm: confirmation of modulators of human Rev-erb alpha DNA binding | hit rate 61% among 3,000 | Rev-erb alpha FITC-DNA binding, fluorescence polarization, 90 min | shares compounds with NR1D1 modulator | activation, % at 25 µM;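 active means activation at or above a set limit, or at least 3 SD above the negative control mean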
# RORg counter: counter-screen for Rev-erb alpha modulators: RORgamma DNA binding. shares compounds with NR1D1 modulator. purified RORgamma protein-FITC-DNA binding, fluorescence polarization. IC50, µM. hit rate 8% among 910. AID 1259320;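 active means Compounds whose fitted half-maximal concentration for disrupting protein-DNA binding is below 10 micromolar; the record names Rev-erb in its text, so the target is in doubt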
# Hits are given with their value; i = inactive; nt = no result given. In the library only some 2.6% were active in any assay of this set; here they are far more common.
SMILES,NR1D1 modulator,rCAG RNA binder,NR2E3 ag-1,NR2E3 ag-2,PG9 Ab binder,PG9 bind confirm,PGV04 counter,Rev-erbA confirm,RORg counter,others
Cc1ccc(C(=O)Nc2ccc3c(c2)OCO3)cc1Cl,24,i,i,i,21,18,22,i,nt,
Cc1cccc(C)c1NC(=O)C1(C)CSCC(=O)N1CCc1ccc(O)cc1 (stereo not given),i,i,nt,nt,i,nt,nt,nt,nt,
CN(C)c1ccc(N=Nc2ccccc2C(=O)OCC(=O)Nc2ccccc2C(F)(F)F)cc1,i,i,i,nt,i,nt,nt,nt,nt,
Cc1ccc(-n2c(SCC(=O)NCc3ccco3)nc3sc(C)c(C)c3c2=O)cc1,67,i,i,i,30,29,42,63,nt,
COC(=O)c1c(NC(=O)c2ccn(C)n2)sc2c1CCC2,20,i,i,i,9.0,i,13,i,nt,
Cc1cc(C)c(C#N)c(SCC(=O)Nc2cccc(S(=O)(=O)N3CCCC3)c2)n1,21,i,i,nt,37,41,65,11,nt,
COc1ccc(-n2nc(C(=O)NCC(=O)Nc3cccc(Cl)c3)c3ccccc3c2=O)cc1OC,289,i,i,i,39,35,66,273,i,
Cc1ccccc1CNC(=O)CN1CCCc2ccccc21,i,i,nt,nt,nt,nt,nt,nt,nt,
Cc1cc(-n2c(SCC(=O)Nc3ccc(F)c(F)c3)nc3n[nH]c(C)c3c2=N)ccc1Cl,51,i,i,i,21,i,i,27,nt,
COc1ccc(NC(=O)C2CCN(c3cc(-c4ccccc4)nc4ncnn34)CC2)cc1OC,i,i,i,i,i,nt,nt,nt,nt,
CCC(=O)c1cn(CC(=O)Nc2ccc(C)cc2C)c2ccccc12,36,i,i,i,12,12,18,40,9.8,
Cc1cccc(C(=O)Nc2nc3ccc(S(C)(=O)=O)cc3s2)c1,36,i,i,nt,34,15,38,22,nt,
CCOC(=O)c1c(-c2ccc(OC)cc2)csc1NC(=O)CCN1C(=O)c2ccccc2C1=O,i,nt,i,i,nt,nt,nt,nt,nt,
COc1ccc(CNCCNC(=O)c2nonc2N)cc1OC,i,i,i,i,i,nt,nt,nt,nt,
CCCCC1(c2ccc(F)cc2)NC(=O)N(CC(=O)Nc2ccc(N3CCOCC3)cc2)C1=O (stereo not given),i,i,i,nt,i,nt,nt,nt,nt,
O=C(NC1CCCCC1)c1nc(C2CCNCC2)oc1-c1ccccc1,i,i,i,nt,i,nt,nt,nt,nt,
Cc1cc(C)cc(NC(=S)N2CCC(C(=O)c3ccc(F)cc3)CC2)c1,i,i,i,nt,i,nt,nt,nt,nt,
N#Cc1c(-c2cccs2)cc(C2CC2)nc1SCC(N)=O,52,i,i,i,8.7,18,27,47,i,
CCOc1ccc(NC(=O)CNC(=O)c2nn(-c3ccc(OC)c(OC)c3)c(=O)c3ccccc23)cc1,111,i,i,i,40,23,61,91,i,
COC(=O)[C@]12C[C@H](CC(=O)NCC34CC5CC(CC(C5)C3)C4)C(=O)N(CCC3=CCCCC3)C1=C[C@H](C(C)(C)C)O[C@@H]2C,i,i,nt,nt,i,nt,nt,nt,nt,
Fc1cccc2sc(Nc3nc4c(F)cccc4s3)nc12,68,58,i,i,23,24,38,58,i,rCAG binder conf=60;dCAG dye counter=24
COCCCNC(=O)C[C@H]1C[C@@]2(C(=O)OC)C(=C[C@H](COCc3ccccc3)O[C@@H]2C)N(Cc2cccc3ccccc23)C1=O,i,i,nt,nt,nt,nt,nt,nt,nt,
Cc1sc2nc(SCC(=O)NCc3ccco3)n(-c3ccccc3)c(=O)c2c1C,102,i,i,i,51,58,75,85,nt,
O=C(OCc1nnc(-c2ccccc2)o1)c1cn(-c2ccccc2)nc1-c1ccccc1,i,i,i,i,i,nt,nt,nt,nt,
C[C@H](CO)N1C[C@H](C)[C@H](CN(C)C(=O)Nc2ccc3c(c2)OCO3)OCc2cnnn2CCCC1=O,i,i,nt,nt,i,nt,nt,nt,nt,
SMILES,NR1D1 modulator,rCAG RNA binder,NR2E3 ag-1,NR2E3 ag-2,PG9 Ab binder,PG9 bind confirm,PGV04 counter,Rev-erbA confirm,RORg counter,others
Cc1cccc(C)c1NC(=O)CN(C)C(=O)c1cccc(S(=O)(=O)N2CCN(c3ccccc3)CC2)c1,i,i,i,i,i,nt,nt,nt,nt,
N=c1c(S(=O)(=O)c2ccc(F)cc2)cc2c(=O)n3ccccc3nc2n1CC1CCCO1 (stereo not given),i,i,i,i,i,nt,nt,nt,nt,
O=C(CCCCCn1c(=S)[nH]c2ccc(N3CCOCC3)cc2c1=O)NCc1ccc2c(c1)OCO2,22,i,i,i,21,17,24,i,nt,
Cc1ccc2oc(=O)c3cnn(CC(=O)N4CCCc5ccccc54)c3c2c1,51,i,i,i,15,35,51,44,nt,
Cc1cccc2cc(COC(=O)COc3ccccc3)c(=O)[nH]c12,31,i,i,i,26,31,41,21,nt,
N#Cc1ccc(-c2ccc3c(c2)OCO3)nc1SCC(=O)OCc1ccccc1,24,i,i,i,13,14,29,19,nt,
COc1ccc(-c2cc(C(=O)OCC(=O)NC3CC3)c3ccccc3n2)cc1OC,i,i,i,nt,i,nt,nt,nt,nt,
COc1ccc(-c2nnc(NC(=O)C(C)C)s2)c(OC)c1,38,i,i,i,12,20,30,28,i,
CCC(C(=O)NC1CCCC1)N(C(=O)c1snc(C(N)=O)c1N)c1ccc(OC)cc1 (stereo not given),18,i,i,i,34,15,41,i,nt,
CC(=O)c1cccc(Nc2nc(-c3ccccc3)nc3ccccc23)c1,26,i,i,i,36,12,22,i,nt,
CCOC(=O)c1c(NC(=S)Nc2cc([N+](=O)[O-])ccc2OC)sc2c1CCCCC2,nt,nt,nt,i,nt,nt,nt,nt,nt,
Cc1cc(Cl)ccc1Oc1ccc(C(N)=O)cc1[N+](=O)[O-],i,i,i,i,i,nt,nt,nt,nt,
O=C(O)CSc1nnc(-c2cccs2)n1-c1ccc(Cl)cc1,i,i,i,i,i,nt,nt,nt,nt,
CCN(C[C@H]1N[C@@](C)(C(=O)OC)[C@H]2C(=O)N(Cc3ccccc3)C(=O)[C@@H]12)S(=O)(=O)c1ccccc1,i,i,i,nt,i,nt,nt,nt,nt,
CC(=O)c1cccc(NC(=O)c2c(-c3c(F)cccc3Cl)noc2C)c1,i,i,i,i,i,nt,nt,nt,nt,
CCOc1ccc(CC(=O)Nc2sc(Cc3ccccc3)cc2C(N)=O)cc1OCC,69,i,i,i,55,14,21,43,2.5,
CC(=O)c1ccc(Nc2ncnc3ccc(Br)cc23)cc1,121,i,i,nt,11,20,56,119,i,
COc1ccc(C)cc1Nc1nc(-c2ccccc2O)nc2ccccc12,83,i,i,i,11,i,i,59,i,
